Assays:
A-375 = test: Antiproliferation activity against human A375P cells after 48 hrs by MTT assay in presence of fetal bovine serum; assay type: functional, cell-based; settings: A-375, 48 h
Procedure, shortened: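 A375P cells kept in DMEM with 10% FBS and 1% penicillin/streptomycin at 37 °C, 5% CO2. Plated at 5 × 10³ cells/well, left 24 h, then given 12 concentrations (3-fold serial dilution) for 48 h. Viability read by MTT reduction at 590 nm. IC50 from the dose-response curve; each compound tested in triplicate.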

NIH3T3 = test: Antiproliferation activity against mouse NIH/3T3 cells after 48 hrs by MTT assay in presence of bovine calf serum; assay type: cell-based; settings: NIH3T3, 48 h
SK-MEL-2 = test: Antiproliferation activity against human SK-MEL-2 cells after 48 hrs by SRB assay; assay type: functional, cell-based; settings: SK-MEL-2, 48 h
Procedure, shortened: (§1)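 Run by the NCI. Cells grown in RPMI 1640 with 5% FBS and 2 mM glutamine, plated at 5000–40,000 cells/well by doubling time, and left 24 h at 37 °C, 5% CO2. Time-zero plates fixed with TCA. Drug (DMSO stock) given at five concentrations for 48 h. Cells fixed with cold TCA (final 10%), stained with 0.4% SRB, and read at 515 nm. IC50 taken as 50% reduction in net protein increase versus control.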

Malme-3M = test: Antiproliferation activity against human MALME-3M cells after 48 hrs by SRB assay; assay type: functional, cell-based; procedure, shortened: as §1
UACC-62 = test: Antiproliferation activity against human UACC62 cells after 48 hrs by SRB assay; assay type: functional, cell-based; settings: UACC-62, 48 h; procedure, shortened: as §1
MDA-MB-435 = test: Antiproliferation activity against human MDA-MB-435 cells after 48 hrs by SRB assay; assay type: functional, cell-based; settings: MDA-MB-435, 48 h; procedure, shortened: as §1
SK-MEL-28 = test: Antiproliferation activity against human SK-MEL-28 cells after 48 hrs by SRB assay; assay type: functional, cell-based; settings: SK-MEL-28, 48 h; procedure, shortened: as §1
UACC-257 = test: Antiproliferation activity against human UACC257 cells after 48 hrs by SRB assay; assay type: functional, cell-based; settings: UACC-257, 48 h; procedure, shortened: as §1
LOX IMVI = test: Antiproliferation activity against human LOXIMVI cells after 48 hrs by SRB assay; assay type: functional, cell-based; procedure, shortened: as §1
SK-MEL-5 = test: Antiproliferation activity against human SK-MEL-5 cells after 48 hrs by SRB assay; assay type: functional, cell-based; settings: SK-MEL-5, 48 h; procedure, shortened: as §1
M14 = test: Antiproliferation activity against human M14 cells after 48 hrs by SRB assay; assay type: functional, cell-based; settings: M14, 48 h; procedure, shortened: as §1

Row | Compound | IC50 (A-375) | IC50 (NIH3T3) | also measured
1 | Cc1cc(NC(=O)c2ccc(N3CCOCC3)c(C(F)(F)F)c2)ccc1-n1ccc2c(NC(=O)c3ccccc3)nccc21 | > 10 µM | – | –
2 | O=C(Nc1ccc(-n2ccc3c(NC(=O)c4ccccc4)nccc32)cc1)Nc1ccc(Cl)c(Cl)c1 | 0.2 µM | 11.5 µM | –
3 | CCN1CCN(Cc2ccc(NC(=O)Nc3ccc(-n4ccc5c(NC(=O)c6ccccc6)nccc54)cc3)cc2C(F)(F)F)CC1 | 0.095 µM | 0.98 µM | IC50 (SK-MEL-2): 3.62 µM; IC50 (Malme-3M): 1.54 µM; IC50 (UACC-62): 1.27 µM; IC50 (MDA-MB-435): 0.894 µM; IC50 (SK-MEL-28): 1.29 µM; IC50 (UACC-257): 1.59 µM; IC50 (LOX IMVI): 0.481 µM; IC50 (SK-MEL-5): 0.764 µM; IC50 (M14): 1.22 µM
4 | Nc1nccc2c1ccn2-c1ccc(NC(=O)Nc2ccc(Cl)c(C(F)(F)F)c2)cc1 | 8 µM | – | –
5 | O=C(Nc1ccc(-n2ccc3c(NC(=O)c4ccccc4)nccc32)cc1)c1cccc(C(F)(F)F)c1 | 0.1 µM | 0.05 µM | –
6 | O=C(Nc1ccc(-n2ccc3c(NC(=O)c4ccccc4)nccc32)cc1)c1ccc(Cl)c(C(F)(F)F)c1 | 0.0164 µM | 5.65 µM | –
7 | Cc1cn(-c2cc(C(=O)Nc3ccc(-n4ccc5c(NC(=O)c6ccccc6)nccc54)cc3)cc(C(F)(F)F)c2)cn1 | 0.8 µM | 5.57 µM | –
8 | O=C(Nc1ccc(-n2ccc3c(NC(=O)c4ccccc4)nccc32)cc1)c1ccc(N2CCOCC2)c(C(F)(F)F)c1 | 0.007 µM | 1.74 µM | IC50 (SK-MEL-2): 0.637 µM; IC50 (Malme-3M): 11.5 µM; IC50 (UACC-62): 0.485 µM; IC50 (MDA-MB-435): 0.119 µM; IC50 (SK-MEL-28): 0.292 µM; IC50 (UACC-257): 1.98 µM; IC50 (LOX IMVI): 0.0456 µM; IC50 (SK-MEL-5): 0.138 µM; IC50 (M14): 0.763 µM
9 | O=C(Nc1ccc(-n2ccc3c(NC(=O)c4ccccc4)nccc32)cc1)c1cc(N2CCOCC2)cc(C(F)(F)F)c1 | 0.3 µM | 0.27 µM | –
10 | Cc1cc(NC(=O)c2cccc(C(F)(F)F)c2)ccc1-n1ccc2c(NC(=O)c3ccccc3)nccc21 | > 10 µM | – | –
11 | Nc1nccc2c1ccn2-c1ccc(NC(=O)c2ccc(Cl)c(C(F)(F)F)c2)cc1 | 3.8 µM | – | –
12 | Nc1nccc2c1ccn2-c1ccc(NC(=O)c2ccc(N3CCOCC3)c(C(F)(F)F)c2)cc1 | 6.2 µM | – | –
13 | CNC(=O)c1cc(Oc2ccc(NC(=O)Nc3ccc(Cl)c(C(F)(F)F)c3)cc2)ccn1 [SORAFENIB] | 5.6 µM | 24.8 µM | –

Continued, in another order:

Row | IC50 (A-375) | Compound | IC50 (NIH3T3) | also measured
14 | > 10 µM | O=C(Nc1ccc(-n2ccc3c(NC(=O)c4ccccc4)nccc32)cc1)Nc1cccc(Cl)c1Cl | – | –
15 | 7 µM | O=C(Nc1ccc(-n2ccc3c(NC(=O)c4ccccc4)nccc32)cc1)Nc1cccc(C(F)(F)F)c1 | – | –
16 | 2.4 µM | O=C(Nc1ccc(-n2ccc3c(NC(=O)c4ccccc4)nccc32)cc1)Nc1ccc(Cl)c(C(F)(F)F)c1 | – | –
17 | 1.8 µM | O=C(Nc1ccc(-n2ccc3c(NC(=O)c4ccccc4)nccc32)cc1)Nc1cc(C(F)(F)F)cc(C(F)(F)F)c1 | – | –
18 | > 10 µM | Cc1cc(NC(=O)Nc2cccc(Cl)c2Cl)ccc1-n1ccc2c(NC(=O)c3ccccc3)nccc21 | – | –
19 | 5.4 µM | Nc1nccc2c1ccn2-c1ccc(NC(=O)Nc2cccc(C(F)(F)F)c2)cc1 | – | –
20 | 2.7 µM | Cc1cc(NC(=O)c2ccc(Cl)c(C(F)(F)F)c2)ccc1-n1ccc2c(NC(=O)c3ccccc3)nccc21 | – | –
21 | 1 µM | O=C(Nc1nccc2c1ccn2-c1ccc(NC(=O)c2ccc(-c3cc(C(F)(F)F)ccc3Cl)o2)cc1)c1ccccc1 | 15.9 µM | –

From ChEMBL document CHEMBL1806469, “Design, synthesis, and antiproliferative activity of new 1H-pyrrolo[3,2-c]pyridine derivatives against melanoma cell lines” (Eur J Med Chem, 2011)
